Measured values taken from ChEMBL document CHEMBL4396878, “Mechanisms of Specific versus Nonspecific Interactions of Aggregation-Prone Inhibitors and Attenuators” (J Med Chem, 2019).
The source made the active and inactive calls. No cut-off for these calls is given here.

Columns and labels:
[1] = Aggregation property of the compound in NMR buffer assessed as aggregate size at 500 uM by dynamic light scattering analysis; format: physicochemical
Outline: (§1)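 Dynamic light scattering in NMR buffer, samples filtered through 0.22 μm and centrifuged 5 min at 13 500 rpm before measurement. Autocorrelation accumulated 150 s at a 173° scattering angle, in replicates of 3–5, with water viscosity used in analysis; intensity or volume size distributions reported.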

[2] = Aggregation property of the compound assessed as change in peak intensity by measuring concentration at which peak intensities deviated from the linear correlation by 1H-NMR analysis; format: physicochemical
Outline: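 Line widths, chemical shifts and peak intensities tracked; CAC taken as the concentration where intensities deviate from linear dependence, or, for line width, the minimal concentration that increases peak width.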

[3] = biological target: T1, Rap guanine nucleotide exchange factor 3 (Homo sapiens) (UniProt O95398); assay: Binding affinity to human EPAC1 cAMP binding domain (149 to 318 residues) at 100 uM in presence of triton X-100 by [15N-1H]HSQC spectroscopic analysis
T1 sequence (whole entry): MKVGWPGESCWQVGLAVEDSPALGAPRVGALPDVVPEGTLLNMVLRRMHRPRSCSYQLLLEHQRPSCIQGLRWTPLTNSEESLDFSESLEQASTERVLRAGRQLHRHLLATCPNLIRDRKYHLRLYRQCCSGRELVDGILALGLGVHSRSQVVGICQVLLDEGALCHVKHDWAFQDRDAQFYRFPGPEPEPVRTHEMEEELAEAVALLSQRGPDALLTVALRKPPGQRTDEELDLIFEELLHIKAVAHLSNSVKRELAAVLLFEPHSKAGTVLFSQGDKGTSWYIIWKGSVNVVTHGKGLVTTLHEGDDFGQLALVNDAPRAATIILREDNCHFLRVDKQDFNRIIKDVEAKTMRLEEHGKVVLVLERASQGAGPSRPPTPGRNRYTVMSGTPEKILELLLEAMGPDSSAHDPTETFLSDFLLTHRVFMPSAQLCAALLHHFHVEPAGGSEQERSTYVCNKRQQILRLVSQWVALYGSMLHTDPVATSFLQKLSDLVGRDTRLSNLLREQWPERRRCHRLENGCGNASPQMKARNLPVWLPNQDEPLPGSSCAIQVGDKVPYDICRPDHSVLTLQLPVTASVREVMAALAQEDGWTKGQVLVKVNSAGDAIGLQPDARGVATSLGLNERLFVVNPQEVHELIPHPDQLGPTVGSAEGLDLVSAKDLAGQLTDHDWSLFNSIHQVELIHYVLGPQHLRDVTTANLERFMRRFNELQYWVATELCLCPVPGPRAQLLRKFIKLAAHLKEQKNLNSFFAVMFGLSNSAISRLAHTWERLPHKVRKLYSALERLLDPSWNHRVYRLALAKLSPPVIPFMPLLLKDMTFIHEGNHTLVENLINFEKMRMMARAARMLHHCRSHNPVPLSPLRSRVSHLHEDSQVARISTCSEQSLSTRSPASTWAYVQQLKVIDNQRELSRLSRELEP

[4] = Binding affinity to Triton-X 100 assessed as aggregate formation at 1:2 ratio of Triton-X 100 to compound by dynamic light scattering analysis; outline: as §1
[5] = Binding affinity to Triton-X 100 assessed as inter-molecular cross relaxation at 100 uM by NOESY spectra analysis
Outline: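 2D NOESY and ROESY of 100 μM ESI with 0.025% Triton X-100 or 500 μM ESI with 0.05% Triton X-100; 2K × 512 complex points, 12 ppm spectral width centred at 4.7 ppm, intra- and intermolecular cross-peaks mapped.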

[6] = Binding affinity to Triton-X 100 assessed as inter-molecular saturation transfer at 100 uM at 6.61 ppm by STD spectra analysis
Outline: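 STD NMR, saturation by a train of 40 Gaussian pulses of 50 ms each; selective on-resonance irradiation at the stated ppm (TX at 7.48 ppm), off-resonance at 30 ppm, interleaved and subtracted by phase cycling. 32K points, 16 ppm width centred at 4.7 ppm, 256 scans, 16 dummy scans, 0.1 s recycle delay (~15 min); 3 Hz exponential line broadening.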

[7] = biological target: T1, Rap guanine nucleotide exchange factor 3 (Homo sapiens); assay: Binding affinity to human EPAC1 cAMP binding domain (149 to 318 residues) assessed as intensity loss using aggregate form of compound by [15N-1H]HSQC spectroscopic analysis
[8] = Reversible binding affinity to Triton-X 100 at dilution from 100 uM by 1H-NMR spectra analysis
[9] = biological target: T1, Rap guanine nucleotide exchange factor 3 (Homo sapiens); assay: Binding affinity to human EPAC1 cAMP binding domain (149 to 318 residues) assessed as peak size at 50 to 200 uM by dynamic light scattering analysis; outline: as §1
[10] = biological target: T1, Rap guanine nucleotide exchange factor 3 (Homo sapiens); assay: Binding affinity to human EPAC1 cAMP binding domain (149 to 318 residues) assessed as peak size at 50 to 200 uM using aggregate form of compound by dynamic light scattering analysis; outline: as §1
[11] = biological target: T1, Rap guanine nucleotide exchange factor 3 (Homo sapiens); assay: Binding affinity to human EPAC1 cAMP binding domain (149 to 318 residues) at 200 to 300 uM in presence of triton X-100 using aggregate form of compound by [15N-1H]HSQC spectroscopic analysis
[12] = Binding affinity to Triton-X 100 assessed as change in chemical shift for aggregate formation at 100 to 300 uM by 1H-NMR analysis
[13] = Binding affinity to Triton-X 100 assessed as line broadening at 100 to 300 uM by 1H-NMR analysis
Albumin [14] = biological target: T2, Albumin (Homo sapiens, UniProt P02768); assay: Displacement of [13C]oleic acid from human serum albumin by CH-HSQC spectra analysis
T2 sequence (P02768 whole entry): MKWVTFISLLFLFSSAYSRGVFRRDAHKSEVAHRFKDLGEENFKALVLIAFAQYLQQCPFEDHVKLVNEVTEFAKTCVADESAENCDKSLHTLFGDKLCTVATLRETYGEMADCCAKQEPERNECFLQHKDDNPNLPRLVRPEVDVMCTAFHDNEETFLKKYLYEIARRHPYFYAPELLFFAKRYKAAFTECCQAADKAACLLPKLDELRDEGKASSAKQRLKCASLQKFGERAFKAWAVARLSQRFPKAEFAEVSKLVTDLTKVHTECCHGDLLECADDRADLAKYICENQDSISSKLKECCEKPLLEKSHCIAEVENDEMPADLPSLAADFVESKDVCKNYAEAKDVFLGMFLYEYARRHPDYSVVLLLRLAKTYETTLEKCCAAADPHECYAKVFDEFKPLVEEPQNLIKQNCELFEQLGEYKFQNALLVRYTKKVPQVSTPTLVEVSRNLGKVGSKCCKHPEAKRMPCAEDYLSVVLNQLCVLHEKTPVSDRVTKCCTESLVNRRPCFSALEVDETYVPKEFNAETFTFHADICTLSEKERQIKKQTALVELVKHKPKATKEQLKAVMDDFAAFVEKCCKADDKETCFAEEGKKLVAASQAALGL
Outline: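 Fatty-acid-free recombinant HSA at 250 μM in sodium phosphate buffer (20 mM NaPO4, pH 7.6, 50 mM NaCl, D2O), 37 °C for 30 min. 13C-oleic acid (100 mM stock in DMSO-d6, warmed to 50 °C for 10 min) added to 1.5 mM, then 2 h at 37 °C. CH-HSQC at 298 K; loss of site-specific cross-peaks A–H scored.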

Albumin [15] = biological target: T2, Albumin; assay: Displacement of dansylated arginine from human serum albumin by fluorescence assay; conditions: read-out: Kd(app)
Outline: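 Competition of ligand against 100 μM dansyl-arginine (Sudlow site 1, 1:1 stoichiometry) bound to 2.5 μM HSA. Excitation 370 nm, emission 460 nm. Apparent Kd fitted by Wang's method using least squares, assuming no other ligand sites on HSA, so treated as a maximum apparent value.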

Albumin [16] = biological target: T2, Albumin; assay: Binding affinity to human serum albumin assessed as inhibition of compound aggregation at 250 uM by surface plasmon resonance analysis
Outline: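 SPR on a nonfunctionalized gold nanoparticle sensor; samples in NMR buffer with DMSO at 1.25%, injected at 33 μL/min alongside matched DMSO controls (with HSA where present, 25 μM), in duplicate. Surface regenerated only after HSA-containing injections.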

Albumin [17] = biological target: T2, Albumin; assay: Binding affinity to human serum albumin assessed as inhibition of compound aggregation at 500 uM by surface plasmon resonance analysis
[18] = biological target: T1, Rap guanine nucleotide exchange factor 3 (Homo sapiens); assay: Binding affinity to human EPAC1 cAMP binding domain (149 to 318 residues) assessed as increase in peak intensity in presence of human serum albumin by [15N-1H]HSQC spectroscopic analysis relative to control

CC(C)(C)c1cc(C(=O)/C(C#N)=N/Nc2cccc(Cl)c2)no1
Activity [1]: 90 to 600 nm
Activity [2]: 150 µM
Activity [3]: Active
Activity [4]: Active
Activity [5]: Active
Activity [6]: Active
Activity [7]: Active
Activity [8]: Active
Activity [9]: < 5 nm
Activity [10]: 250 nm
Activity [11]: Active
Activity [12]: Active
Activity [13]: Active
Activity (Albumin [14]): Active
Kd (Albumin [15]): 0.23 µM
inhibition (INH) (Albumin [16]): Active
inhibition (INH) (Albumin [17]): Not Active
Activity [18]: 30 to 40%
